# Laboratory results reported in ChEMBL document CHEMBL5390224, “Design, synthesis, and biological evaluation of a novel series of 1,2,4-oxadiazole inhibitors of SLACK potassium channels: Identification of in vitro tool VU0935685” (Bioorg Med Chem, 2023).
# Active and inactive are the calls of the source. The rule behind the calls is not given here.
# How the values were obtained:
# Format in all cases: cell-based
# HEK293 [1] = experiment: Inhibition of wild-type human SLACK expressed in HEK293 cells assessed as efficacy at 30 uM by thallium flux assay relative to control
# Method in brief: (§1)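 Stable monoclonal HEK293 lines (WT or A934T SLACK) plated 20,000 cells/well; loaded 1 h at room temperature with Thallo-AM dye, 1.25 mM probenecid, masking dye, 0.3% Pluronic F-127 in buffer with 2.7 mM RbCl, pH 7.3. Compound preincubated 120 s, then Tl2SO4 stimulus (2.5 mM); fluorescence read 120 s. Concentration–response 1.5 nM–30 μM in half-log steps, ≥3 replicate wells.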
# [2] = (§2) Inhibition of wild-type human SLACK expressed in HEK293 cells by thallium flux assay; method in brief: as §1
# HEK293 [3] = experiment: as §2; method in brief: as §1
# HEK293 [4] = experiment: Activation of wild-type human SLACK expressed in HEK293 cells assessed as efficacy at 30 uM by thallium flux assay relative to control
# [5] = Inhibition of wild-type human SLACK expressed in CHO cells by whole cell voltage clamp electrophysiology assay; settings: Cricetulus griseus
# Method in brief: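 Automated whole-cell patch clamp at room temperature. External (mM): NaCl 105, KCl 4, MgCl2 1, CaCl2 5, HEPES 10, NMDG-Cl 40, pH 7.4. Internal: NaCl 70, KF 70, KCl 10, EGTA 5, HEPES 5, pH 7.2. Concentrations 0.125–30 μM in half-log steps, ≥3 cells per series.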
# CHO = experiment: Inhibition of wild-type human SLACK expressed in CHO cells assessed as efficacy at 30 uM by whole cell voltage clamp electrophysiology assay; settings: Cricetulus griseus
structure (smiles),measurement,setting,value
CCOc1ccccc1S(=O)(=O)N1CC(c2nc(-c3ccccc3F)no2)C1,Efficacy,HEK293 [1],88%
CCOc1ccccc1S(=O)(=O)N1CC(c2nc(-c3cnsc3)no2)C1,IC50,[2],6.6 µM
same,Efficacy,HEK293 [1],106%
O=S(=O)(c1ccccc1N1CCCC1)N1CC(c2nc(-c3ccc(F)cc3)no2)C1,Efficacy,HEK293 [1],92%
CCOc1ccccc1S(=O)(=O)N1CC(c2nc(-c3cccs3)no2)C1,IC50,[2],6.9 µM
same,Efficacy,HEK293 [1],99%
CCOc1ccccc1S(=O)(=O)[C@H]1C[C@H](c2nc(-c3ccc(F)cc3)no2)C1,Efficacy,HEK293 [1],52%
CCOc1ccccc1S(=O)(=O)N1CC(c2nc(-c3ccc(F)cn3)no2)C1,inhibition,HEK293 [3],inactive
same,Efficacy,HEK293 [1],inactive
CCOc1ccccc1S(=O)(=O)N1CC(c2nnc(-c3ccc(F)cc3)[nH]2)C1,Efficacy,HEK293 [4],31%
O=S(=O)(c1ccccc1OCC1CC1)N1CC(c2nc(-c3ccc(F)cc3)no2)C1,Efficacy,HEK293 [1],95%
CCOc1ccccc1S(=O)(=O)N1CC(c2nc(-c3cccc(C(F)(F)F)c3)no2)C1,Efficacy,HEK293 [1],48%
CCOc1ccccc1S(=O)(=O)C1CN(c2nc(-c3ccc(F)cc3)no2)C1,Efficacy,HEK293 [1],24%
Cc1nc2c(S(=O)(=O)N3CC(c4nc(-c5ccc(F)cc5)no4)C3)cccn2n1,Efficacy,HEK293 [4],16%
O=S(=O)(c1cccc(Cl)c1)N1CC(c2nc(-c3ccsc3)no2)C1,inhibition,HEK293 [3],inactive
same,Efficacy,HEK293 [1],inactive
CCOc1ccccc1OC(=O)N1CC(c2nc(-c3ccsc3)no2)C1,Efficacy,HEK293 [4]; filed as activator,50%
CCOc1ccccc1C(C)N1CC(c2nc(-c3ccsc3)no2)C1 (stereo unspecified),Efficacy,HEK293 [4],< 10%
O=S(=O)(c1ccccc1Cl)N1CC(c2nc(-c3ccsc3)no2)C1,Efficacy,HEK293 [4]; filed as activator,47%
O=S(=O)(c1cccn2ncnc12)N1CC(c2nc(-c3ccc(F)cc3)no2)C1,Efficacy,HEK293 [4],16%
CCOc1ccccc1S(=O)(=O)N1CC(c2cc(-c3ccc(F)cc3)on2)C1,inhibition,HEK293 [3],inactive
same,Efficacy,HEK293 [1],inactive
Cc1nnc2c(S(=O)(=O)N3CC(c4nc(-c5ccc(F)cc5)no4)C3)cccn12,inhibition,HEK293 [3],inactive
same,Efficacy,HEK293 [1],inactive
COc1ccc(Cl)cc1NC(=O)CN1CCN(S(=O)(=O)N2CCC(C)CC2)CC1,IC50,[5],2.28 µM
same,Efficacy,CHO,95%
CCOc1ccccc1S(=O)(=O)N1CC(c2nc(-c3ccc(C(F)(F)F)cc3)no2)C1,IC50,[2],3.8 µM
same,Efficacy,HEK293 [1],95%
CCOc1ccccc1S(=O)(=O)N1CC(c2nc(-c3ccccn3)no2)C1,inhibition,HEK293 [3],inactive
same,Efficacy,HEK293 [1],inactive
CCOc1ccccc1CC(=O)N1CC(c2nc(-c3ccsc3)no2)C1,Efficacy,HEK293 [4],37%
CCCCOc1ccccc1S(=O)(=O)N1CC(c2nc(-c3ccsc3)no2)C1,inhibition,HEK293 [3],inactive
same,Efficacy,HEK293 [1],inactive
O=S(=O)(c1ccccc1F)N1CC(c2nc(-c3ccsc3)no2)C1,Efficacy,HEK293 [4],30%
O=S(=O)(c1ccc(Cl)cc1)N1CC(c2nc(-c3ccsc3)no2)C1,inhibition,HEK293 [3],inactive
same,Efficacy,HEK293 [1],inactive
CCOc1ccccc1S(=O)(=O)N1CC(c2nc(-c3ccc(C)cc3)no2)C1,inhibition,HEK293 [3],inactive
same,Efficacy,HEK293 [1],inactive
CCOc1ccccc1S(=O)(=O)N1CC(c2nc(-c3cccc(Cl)c3)no2)C1,inhibition,HEK293 [3],inactive
same,Efficacy,HEK293 [1],inactive
CCOc1ccccc1S(=O)(=O)N1CC(c2nc(-c3ccc(Cl)cc3F)no2)C1,IC50,[2],7.2 µM
same,Efficacy,HEK293 [1],99%
COc1cccc(S(=O)(=O)N2CC(c3nc(-c4ccsc4)no3)C2)c1,inhibition,HEK293 [3],inactive
same,Efficacy,HEK293 [1],inactive
CCOc1ccccc1S(=O)(=O)N1CC(c2nc(-c3ccc(Cl)cc3)no2)C1,Efficacy,HEK293 [1],94%
Cc1cn2cccc(S(=O)(=O)N3CC(c4nc(-c5ccc(F)cc5)no4)C3)c2n1,Efficacy,HEK293 [4],19%
CCOc1ccccc1S(=O)(=O)N1CC(c2noc(-c3ccc(F)cc3)n2)C1,Efficacy,HEK293 [1],45%
O=S(=O)(c1cccc2ccoc12)N1CC(c2nc(-c3ccc(F)cc3)no2)C1,Efficacy,HEK293 [4],37%
CCCc1ccccc1S(=O)(=O)N1CC(c2nc(-c3ccsc3)no2)C1,Efficacy,HEK293 [1],79%
O=S(=O)(c1ccccc1OC1CCCC1)N1CC(c2nc(-c3ccc(F)cc3)no2)C1,Efficacy,HEK293 [1],93%
CCOc1ccccc1S(=O)(=O)N1CC(c2cn(-c3ccc(F)cc3)nn2)C1,Efficacy,HEK293 [4]; filed as activator,41%
CCOc1ccccc1S(=O)(=O)N1CC(c2nc(-c3ccccc3)no2)C1,Efficacy,HEK293 [1],51%
CCOc1ccccc1S(=O)(=O)N1CC(c2nc(-c3ncccn3)no2)C1,inhibition,HEK293 [3],inactive
same,Efficacy,HEK293 [1],inactive
CCOc1ccccc1S(=O)(=O)N1CC(F)(c2nc(-c3ccc(F)cc3)no2)C1,Efficacy,HEK293 [1],98%
CCOc1ccccc1S(=O)(=O)N1CC(c2nc(-c3ccc(F)cc3)c[nH]2)C1,Efficacy,HEK293 [4],34%
